Calls of active or inactive are those of the source. The rule behind the calls is not given here.
How the values were obtained:
[1] = (§1) Cytotoxicity against mouse HT22 cells assessed as cell viability at 10 uM after 18 hrs by MTT assay; type: cell-based, HT-22; details: HT22 cells, read-out: Activity
Method in brief: (§2)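 HT22 cells were grown in DMEM with 10% FBS and penicillin/streptomycin at 37 °C in 5% CO2, and seeded at 5000 cells/well. Next day they were exposed to 10 µM compound for 18 h. MTT was then added for 3 h, formazan dissolved in acidic 2-propanol, and OD read at 570 nm. Viability is blank-corrected absorbance relative to control. Run in triplicate.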

[2] = system: HT-22; experiment: Neuroprotective activity in mouse HT22 cells assessed as inhibition of amyloid beta-induced cytotoxicity by measuring cell viability at 10 uM after 18 hrs by MTT assay; type: functional; details: HT-22, 18 h
Method in brief: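 Aβ peptide was pretreated in HFIP, dried to a film, redissolved in DMSO, and aggregated at 200 µM in PBS for 24 h at 4 °C. HT22 cells (5000/well) were exposed the next day to 2 µM aggregated Aβ plus 10 µM compound for 18 h. Viability was read by MTT at 570 nm, and percent inhibition was calculated against Aβ with vehicle. Triplicate.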

[3] = biological target: Advanced glycosylation end product-specific receptor (Homo sapiens) (UniProt Q15109); experiment: Inhibition of human RAGE-amyloid beta-42 interaction at 4 uM preincubated for 30 mins measured after 1 hr by FRET assay relative to control
Chain of Advanced glycosylation end product-specific receptor (Homo sapiens) (Q15109 whole entry): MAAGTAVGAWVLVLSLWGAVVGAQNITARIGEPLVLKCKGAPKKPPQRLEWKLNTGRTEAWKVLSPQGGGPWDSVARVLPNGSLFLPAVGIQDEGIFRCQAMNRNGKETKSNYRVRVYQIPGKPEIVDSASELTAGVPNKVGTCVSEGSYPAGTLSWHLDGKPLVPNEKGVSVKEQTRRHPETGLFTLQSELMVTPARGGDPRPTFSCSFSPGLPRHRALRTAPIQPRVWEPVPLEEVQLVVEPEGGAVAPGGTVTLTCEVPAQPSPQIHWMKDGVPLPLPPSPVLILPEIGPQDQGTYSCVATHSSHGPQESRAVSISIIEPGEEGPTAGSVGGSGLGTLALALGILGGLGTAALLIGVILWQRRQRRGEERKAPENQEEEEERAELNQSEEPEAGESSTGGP
Method in brief: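 Biotinylated human RAGE (2.5 µg) was premixed with 200 ng Cy3-streptavidin in PBS for 30 min at rt. Aβ42-FITC (50 µL of 40 nM) and compound (50 µL of 4 µM) were then added, in 200 µL final volume with 0.1% DMSO. Fluorescence was read 1 h later. FRET efficiency was computed from donor emission with and without acceptor, and percent inhibition was taken against vehicle. Triplicate.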

[4] = system: HT-22; experiment: as §1; type: cell-based; details: ht-22, 18 h, 10 µM; method in brief: as §2
[5] = Solubility of the compound in water; type: physicochemical; details: buffer
[6] = system: Mus musculus; experiment: Antialzheimer activity in APPsw/PS1 transgenic mouse assessed as reduction of total amyloid beta 1-40 level in brain homogenates at 50 mg/kg, po administered every 2 days for 4 weeks by ELISA
[7] = system: Mus musculus; experiment: Antialzheimer activity in APPsw/PS1 transgenic mouse assessed as reduction of total amyloid beta 1-42 level in brain homogenates at 50 mg/kg, po administered every 2 days for 4 weeks by ELISA
[8] = system: Mus musculus; experiment: Toxicity in APPsw/PS1 transgenic mouse at 50 mg/kg, po administered every 2 days for 4 weeks; type: organism-based; details: in vivo
[9] = system: Mus musculus; experiment: Antialzheimer activity in APPsw/PS1 transgenic mouse assessed as reduction of total amyloid beta 1-40 level in brain homogenates at 50 mg/kg, po administered every 2 days for 4 weeks by ELISA; type: functional, organism-based
Method in brief: (§3)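 Male APPsw/PS1 mice, 34 weeks old (n = 4–5), dosed by gavage at 50 mg/kg every 2 days for 4 weeks. Total Aβ1–40 and Aβ1–42 were measured by ELISA kit. Results given as mean ± SD.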

[10] = system: Mus musculus; experiment: Antialzheimer activity in APPsw/PS1 transgenic mouse assessed as reduction of total amyloid beta 1-42 level in brain homogenates at 50 mg/kg, po administered every 2 days for 4 weeks by ELISA; type: functional, organism-based; method in brief: as §3

| Structure (SMILES) | viability at 18 h, 10 µM [1] | inhibition [3] | further results |
| --- | --- | --- | --- |
| CC(C)(C)OC(=O)N1CCN(CCCOc2ccc(-c3nc4ccc(Oc5ccc(F)cc5)cc4o3)cc2)CC1 | 15.2% | 21% | inhibition at 10 µM [2]: 62.3% |
| Clc1ccc(Oc2ccc3nc(-c4ccc(OCCCN5CCN(c6ccccc6)CC5)cc4)oc3c2)cc1 | – | inactive | Activity [4]: Non-toxic; solubility [5]: Insoluble |
| Clc1ccc(Oc2ccc3nc(-c4ccc(OCCCN5CCC(c6ccccc6)CC5)cc4)oc3c2)cc1 | – | inactive | Activity [4]: Non-toxic; solubility [5]: Insoluble |
| CC(C)(C)OC(=O)N1CCN(CCCOc2ccc(-c3nc4ccc(Oc5ccc(Cl)cc5)cc4o3)cc2)CC1 | – | 40% | Activity [6]: Active; Activity [7]: Active; Activity [4]: Non-toxic; Activity [8]: Non-toxic; inhibition at 10 µM [2]: 65%; Activity [9]: Active; Activity [10]: Active |
| FC(F)(F)c1ccc(Oc2ccc3nc(-c4ccc(OCCCN5CCCCC5)cc4)oc3c2)cc1 | 93.4% | 44.3% | – |
| CC(C)(C)c1ccc(Oc2ccc3nc(-c4ccc(OCCCN5CC[C@@H](N)C5)cc4)oc3c2)cc1 | 12.8% | inactive | – |
| Clc1ccc(Oc2ccc3nc(-c4ccc(OCCCN5CCN(c6ncccn6)CC5)cc4)oc3c2)cc1 | 25.1% | 25.1% | solubility [5]: Insoluble |
| CC(C)(C)OC(=O)N1CCN(CCCOc2ccc(-c3nc4ccc(Oc5ccc(C(F)(F)F)cc5)cc4o3)cc2)CC1 | 7.9% | 27.8% | – |
| Clc1ccc(Oc2ccc3nc(-c4ccc(OCCCN5CCCCC5)cc4)oc3c2)cc1 | 32.4% | 2.2% | – |
| Clc1ccc(Oc2ccc3nc(-c4ccc(OCCCN5CCNCC5)cc4)oc3c2)cc1 | 18.5% | 42.7% | – |
| CC(C)N1CCC(Oc2ccc(-c3nc4ccc(Oc5ccc(Cl)cc5)cc4o3)cc2)CC1 | 86.5% | 12.7% | – |
| CC(C)(C)OC(=O)N[C@@H]1CCN(CCCOc2ccc(-c3nc4ccc(Oc5ccc(Cl)cc5)cc4o3)cc2)C1 | 63.2% | 90.2% | – |
| CC(C)(C)OC(=O)N1CCN(CCCOc2ccc(-c3nc4ccc(Oc5cccc(C(F)(F)F)c5)cc4o3)cc2)CC1 | – | 22.8% | Activity [4]: Non-toxic; inhibition at 10 µM [2]: 56.2% |
| CN1CCC(Oc2ccc(-c3nc4ccc(Oc5ccc(Cl)cc5)cc4o3)cc2)CC1 | 74.3% | 19.5% | – |
| Clc1ccc(Oc2ccc3nc(-c4ccc(OCC5CCNCC5)cc4)oc3c2)cc1 | 29% | inactive | – |
| CC(C)(C)c1ccc(Oc2ccc3nc(-c4ccc(OCCCN5CCCCC5)cc4)oc3c2)cc1 | 49.4% | inactive | – |
| CC(C)(C)C1CCN(CCCOc2ccc(-c3nc4ccc(Oc5ccc(Cl)cc5)cc4o3)cc2)CC1 | 32.2% | 16.6% | – |
| CCN(CC)CCOc1ccc(-c2nc3ccc(Oc4ccc(Cl)cc4)cc3o2)cc1 | 85.2% | 33.5% | – |
| CCN1CCC(COc2ccc(-c3nc4ccc(Oc5ccc(Cl)cc5)cc4o3)cc2)CC1 | 4.1% | 2.1% | – |
| CC(=O)N1CCC(COc2ccc(-c3nc4ccc(Oc5ccc(Cl)cc5)cc4o3)cc2)CC1 | 32.7% | inactive | – |
| Clc1ccc(Oc2ccc3nc(-c4ccc(OCC5CCN(Cc6ccccc6)CC5)cc4)oc3c2)cc1 | 82.4% | 5.1% | solubility [5]: Insoluble |
| Clc1ccc(Oc2ccc3nc(-c4ccc(OC5CCNCC5)cc4)oc3c2)cc1 | 20.6% | 20.6% | – |
| CCN1CCC(Oc2ccc(-c3nc4ccc(Oc5ccc(Cl)cc5)cc4o3)cc2)CC1 | 38.2% | 15.3% | – |
| CC(C)(C)OC(=O)N[C@H]1CCN(CCCOc2ccc(-c3nc4ccc(Oc5ccc(C(C)(C)C)cc5)cc4o3)cc2)C1 | 8.2% | 61.6% | – |
| CC(C)OC(=O)N1CCN(CCCOc2ccc(-c3nc4ccc(Oc5ccc(Cl)cc5)cc4o3)cc2)CC1 | – | 25.9% | Activity [4]: Non-toxic; inhibition at 10 µM [2]: 54.4% |
| CCN(CC)CCCOc1ccc(-c2nc3ccc(Oc4ccc(C(C)(C)C)cc4)cc3o2)cc1 | 74.1% | inactive | – |
| Clc1ccc(Oc2ccc3nc(-c4ccc(OCCN5CCCCC5)cc4)oc3c2)cc1 | 21.4% | 18.5% | – |
| CCN(CC)CCCOc1ccc(-c2nc3ccc(Oc4ccc(Cl)cc4)cc3o2)cc1 | 32.1% | 4.9% | – |
| CC(C)(C)OC(=O)N1CCN(CCOc2ccc(-c3nc4ccc(Oc5ccc(Cl)cc5)cc4o3)cc2)CC1 | – | 24.6% | Activity [4]: Non-toxic; inhibition at 10 µM [2]: 50.6% |

From ChEMBL document CHEMBL3593222, “6-Phenoxy-2-phenylbenzoxazoles, novel inhibitors of receptor for advanced glycation end products (RAGE)” (Bioorg Med Chem, 2015)
